Key:
Format in all cases: cell-based
[1] = Cytotoxicity against human 2008/MRP1 cells assessed as cell survival at 2 uM after 5 days by MTS assay relative to control; conditions: read-out: Survival
[2] = target: T1, Multidrug resistance-associated protein 1 (Homo sapiens, UniProt P33527); assay: Inhibition of MRP1 in human 2008/MRP1 cells assessed as potentiation of doxorubicin-induced cytotoxicity by measuring cell survival at 2 uM after 5 days by MTS assay relative to control; conditions: 120 h
T1 sequence (P33527 whole entry): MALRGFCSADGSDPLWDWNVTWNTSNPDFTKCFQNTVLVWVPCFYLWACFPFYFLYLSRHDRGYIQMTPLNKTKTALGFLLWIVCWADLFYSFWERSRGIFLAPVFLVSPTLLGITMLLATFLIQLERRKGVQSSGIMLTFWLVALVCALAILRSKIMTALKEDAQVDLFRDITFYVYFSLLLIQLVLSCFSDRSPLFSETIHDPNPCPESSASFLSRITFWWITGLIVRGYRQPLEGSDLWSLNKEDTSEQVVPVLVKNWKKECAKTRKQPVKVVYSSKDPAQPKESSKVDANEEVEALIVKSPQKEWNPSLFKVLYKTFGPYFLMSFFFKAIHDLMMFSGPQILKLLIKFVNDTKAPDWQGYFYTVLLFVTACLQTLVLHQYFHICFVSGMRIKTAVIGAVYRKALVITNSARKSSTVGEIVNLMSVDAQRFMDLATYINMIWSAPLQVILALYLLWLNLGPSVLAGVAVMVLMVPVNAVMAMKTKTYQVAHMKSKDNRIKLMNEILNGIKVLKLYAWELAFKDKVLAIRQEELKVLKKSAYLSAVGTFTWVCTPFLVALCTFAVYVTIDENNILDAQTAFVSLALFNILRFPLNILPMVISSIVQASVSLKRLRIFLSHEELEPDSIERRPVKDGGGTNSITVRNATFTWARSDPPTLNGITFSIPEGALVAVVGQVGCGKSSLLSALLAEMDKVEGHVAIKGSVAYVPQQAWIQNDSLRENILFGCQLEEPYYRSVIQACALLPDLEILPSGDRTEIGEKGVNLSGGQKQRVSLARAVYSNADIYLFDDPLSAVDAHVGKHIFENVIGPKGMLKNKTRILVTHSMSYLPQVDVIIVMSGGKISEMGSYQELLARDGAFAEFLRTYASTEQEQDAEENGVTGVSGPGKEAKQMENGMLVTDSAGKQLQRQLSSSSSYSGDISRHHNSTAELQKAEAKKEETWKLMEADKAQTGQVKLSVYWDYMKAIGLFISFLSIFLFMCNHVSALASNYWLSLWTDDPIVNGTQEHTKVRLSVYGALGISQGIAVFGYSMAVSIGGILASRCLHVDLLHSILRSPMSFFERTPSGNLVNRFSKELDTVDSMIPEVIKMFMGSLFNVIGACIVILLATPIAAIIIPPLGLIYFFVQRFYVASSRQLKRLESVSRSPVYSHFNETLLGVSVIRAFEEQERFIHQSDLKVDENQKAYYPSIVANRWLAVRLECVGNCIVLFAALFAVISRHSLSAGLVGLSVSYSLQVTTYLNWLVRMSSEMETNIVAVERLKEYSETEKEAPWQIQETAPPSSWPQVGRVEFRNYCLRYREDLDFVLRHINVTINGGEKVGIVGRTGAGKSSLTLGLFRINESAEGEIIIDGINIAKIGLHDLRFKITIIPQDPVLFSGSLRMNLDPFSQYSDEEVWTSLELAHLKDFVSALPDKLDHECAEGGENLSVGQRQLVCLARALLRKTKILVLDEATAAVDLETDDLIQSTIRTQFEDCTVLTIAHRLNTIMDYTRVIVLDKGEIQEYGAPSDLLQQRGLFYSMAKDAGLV
Summary of the method: (§1)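 2008/MRP1 cells (retroviral human MRP1 transfectant; RPMI 1640, 10% FBS) at 4,000 per well, with 100 nM doxorubicin plus crude, unpurified click products in DMSO: 2 µM in the primary screen, 1 µM in the secondary. Incubated 5 days at 37 °C. MTS/PMS added for 2 h at 37 °C, absorbance read at 490 nm. % survival is relative to wells without DOX or product. Run in triplicate, at least three experiments.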

[3] = target: T1, Multidrug resistance-associated protein 1; assay: Inhibition of MRP1 in human 2008/MRP1 cells assessed as potentiation of doxorubicin-induced cytotoxicity by measuring cell survival at 1 uM after 5 days by MTS assay relative to control; conditions: 120 h; summary of the method: as §1

O=c1cc(-c2ccc(OCCCc3cn(CCOCCOCCOc4ccc5c(=O)cc(-c6ccccc6)oc5c4)nn3)cc2)oc2ccccc12
viability at 120 h, 2 µM [1]: 49% | Survival [2]: 42% | Survival [3]: 54%

O=c1cc(-c2ccccc2)oc2cc(OCCN(Cc3ccccc3)Cc3cn(CCOCCOc4ccc(-c5oc6ccccc6c(=O)c5OCc5ccccc5)cc4)nn3)ccc12
viability at 120 h, 2 µM [1]: 82% | Survival [2]: 49% | Survival [3]: 53%

O=c1cc(-c2ccc(OCCCc3cn(CCOCCOc4ccc5c(=O)cc(-c6ccccc6)oc5c4)nn3)cc2)oc2ccccc12
viability at 120 h, 2 µM [1]: 39% | Survival [2]: 39%

O=C1c2ccccc2C(=O)N1CCc1cn(CCOCCOCCOc2ccc3c(=O)cc(-c4ccccc4)oc3c2)nn1
viability at 120 h, 2 µM [1]: 23% | Survival [2]: 41%

O=C1c2ccccc2C(=O)N1CCc1cn(CCOc2cccc3c(=O)cc(-c4ccccc4)oc23)nn1
viability at 120 h, 2 µM [1]: 11% | Survival [2]: 37%

O=c1cc(-c2ccccc2)oc2cc(OCCOCCOCCn3cc(CCCOc4ccc(-c5cc(=O)c6cc(F)ccc6o5)cc4)nn3)ccc12
viability at 120 h, 2 µM [1]: 105% | Survival [2]: 40%

O=C1c2ccccc2C(=O)N1CCc1cn(CCOCCOCCOc2ccc(-c3cc(=O)c4cc(F)ccc4o3)cc2)nn1
viability at 120 h, 2 µM [1]: 10% | Survival [2]: 28%

COc1cccc(COc2c(-c3ccc(OCCCCc4cn(CCOCCOc5ccc(-c6cc(=O)c7ccccc7o6)cc5)nn4)cc3)oc3ccccc3c2=O)c1
viability at 120 h, 2 µM [1]: 63% | Survival [2]: 40%

O=C1c2ccccc2C(=O)N1CCc1cn(CCOCCOCCOc2ccc(-c3oc4ccccc4c(=O)c3OCc3ccccc3)cc2)nn1
viability at 120 h, 2 µM [1]: 16% | Survival [2]: 34%

O=C1c2ccccc2C(=O)N1CCc1cn(CCOCCOCCOc2ccc(-c3cc(=O)c4ccccc4o3)cc2)nn1
viability at 120 h, 2 µM [1]: 4% | Survival [2]: 28%

O=c1cc(-c2ccc(OCCCc3cn(CCOCCOCCOc4ccc(-c5cc(=O)c6cc(F)ccc6o5)cc4)nn3)cc2)oc2ccccc12
viability at 120 h, 2 µM [1]: 44% | Survival [2]: 46%

O=c1cc(-c2ccc(OCCOCCOCCn3cc(CN(Cc4ccccc4)Cc4cn(CCOCCOCCOc5ccc(-c6cc(=O)c7ccccc7o6)cc5)nn4)nn3)cc2)oc2ccccc12
viability at 120 h, 2 µM [1]: 49% | Survival [2]: 29%

O=c1cc(-c2ccc(OCCCc3cn(CCOCCOc4ccc(-c5cc(=O)c6cc(F)ccc6o5)cc4)nn3)cc2)oc2ccccc12
viability at 120 h, 2 µM [1]: 43% | Survival [2]: 39%

COc1cccc(COc2c(-c3ccc(OCCCCc4cn(CCOCCOCCOc5ccc(-c6cc(=O)c7cc(C)ccc7o6)cc5)nn4)cc3)oc3ccccc3c2=O)c1
viability at 120 h, 2 µM [1]: 50% | Survival [2]: 46%

O=c1c(OCc2ccccc2)c(-c2ccc(OCCOCCOCCn3cc(CN(Cc4cn(CCOCCOCCOc5ccc(-c6oc7ccccc7c(=O)c6OCc6ccccc6)cc5)nn4)Cc4cn(CCOCCOCCOc5ccc(-c6oc7ccccc7c(=O)c6OCc6ccccc6)cc5)nn4)nn3)cc2)oc2ccccc12
Survival [2]: 81%

O=Cc1ccc(OCCCCc2cn(CCOCCOc3ccc(-c4cc(=O)c5cc(F)ccc5o4)cc3)nn2)cc1
Survival [2]: 78%

O=C(/C=C/c1ccc(OCCCCc2cn(CCOCCOc3ccc4c(=O)cc(-c5ccccc5)oc4c3)nn2)cc1)c1ccc(F)cc1O
Survival [2]: 64%

C#Cc1cccc(C#C)c1
Survival [2]: 84%

C#Cc1ccc(C#C)cc1
Survival [2]: 86%

O=c1cc(-c2ccccc2)oc2cc(OCCCCc3cn(CCOCCOCCOc4ccc(-c5oc6ccccc6c(=O)c5OCc5ccccc5)cc4)nn3)ccc12
Survival [2]: 63%

O=c1cc(-c2ccc(OCCOCCn3cc(CN(Cc4cn(CCOCCOc5ccc(-c6cc(=O)c7ccccc7o6)cc5)nn4)Cc4cn(CCOCCOc5ccc(-c6cc(=O)c7ccccc7o6)cc5)nn4)nn3)cc2)oc2ccccc12
Survival [2]: 82%

O=C(/C=C/c1ccc(OCCCCc2cn(CCOCCOc3ccc(-c4cc(=O)c5cc(F)ccc5o4)cc3)nn2)cc1)c1ccccc1O
Survival [2]: 72%

Cc1ccc(C(=O)/C=C/c2ccc(OCCCCc3cn(CCOCCOCCOc4ccc(-c5cc(=O)c6cc(F)ccc6o5)cc4)nn3)cc2)c(O)c1
Survival [2]: 51%

COCOc1cc(OCc2ccccc2)c2c(=O)cc(-c3ccc(OCCCc4cn(CCOCCOc5ccc(-c6oc7ccccc7c(=O)c6OCc6ccccc6)cc5)nn4)cc3)oc2c1
Survival [2]: 88%

Cc1ccc2oc(-c3ccc(OCCOCCOCCn4cc(CCCOc5ccc(-c6nc7ccccc7c(=O)[nH]6)cc5)nn4)cc3)cc(=O)c2c1
Survival [2]: 72%

O=c1cc(-c2ccccc2)oc2cc(OCCCc3cn(CCOCCOCCOc4ccc(-c5oc6ccccc6c(=O)c5OCc5ccccc5)cc4)nn3)ccc12
Survival [2]: 63%

O=C1c2ccccc2C(=O)N1CCc1cn(CCOCCOc2ccc(-c3cc(=O)c4ccccc4o3)cc2)nn1
viability at 120 h, 2 µM [1]: 18% | Survival [2]: 37%

O=c1cc(-c2ccccc2)oc2cc(OCCCCc3cn(CCOCCOCCOc4ccc5c(=O)cc(-c6ccccc6)oc5c4)nn3)ccc12
Survival [2]: 61%

O=C1c2ccccc2C(=O)N1CCc1cn(CCOCCOc2ccc(-c3cc(=O)c4cc(F)ccc4o3)cc2)nn1
viability at 120 h, 2 µM [1]: 14% | Survival [2]: 39%

Cc1ccc2oc(-c3ccc(OCCCCc4cn(CCOCCOCCOc5ccc(-c6cc(=O)c7ccccc7o6)cc5)nn4)cc3)cc(=O)c2c1
viability at 120 h, 2 µM [1]: 68% | Survival [2]: 39%

[N-]=[N+]=NCCOCCOCCOc1ccc(-c2oc3ccccc3c(=O)c2OCc2ccccc2)cc1
Survival [2]: 74%

O=c1c(OCc2ccccc2)c(-c2cccc(OCCOCCn3cc(CN4CCN(Cc5cn(CCOCCOc6cccc(-c7oc8ccccc8c(=O)c7OCc7ccccc7)c6)nn5)CC4)nn3)c2)oc2ccccc12
Survival [2]: 84%

O=C(/C=C/c1ccc(OCCCCc2cn(CCOCCOCCOc3ccc(-c4cc(=O)c5cc(F)ccc5o4)cc3)nn2)cc1)c1ccccc1O
Survival [2]: 56%

O=c1cc(-c2ccc(OCCCc3cn(CCOCCOc4cccc(-c5oc6ccccc6c(=O)c5OCc5ccccc5)c4)nn3)cc2)oc2ccccc12
Survival [2]: 54%

O=c1cc(-c2ccccc2)oc2cc(OCCN(Cc3ccccc3)Cc3cn(CCOc4cccc5c(=O)cc(-c6ccccc6)oc45)nn3)ccc12
Survival [2]: 80%

C#CCCCOc1ccc(-c2cc(=O)c3ccccc3o2)cc1
Survival [2]: 74%

O=c1c(OCc2ccccc2)c(-c2ccc(OCCOCCOCCn3cc(CN(Cc4ccccc4)Cc4cn(CCOCCOCCOc5ccc(-c6oc7ccccc7c(=O)c6OCc6ccccc6)cc5)nn4)nn3)cc2)oc2ccccc12
Survival [2]: 87%

CN(CCN(C)Cc1cn(CCOCCOc2cccc(-c3oc4ccccc4c(=O)c3OCc3ccccc3)c2)nn1)Cc1cn(CCOCCOc2cccc(-c3oc4ccccc4c(=O)c3OCc3ccccc3)c2)nn1
Survival [2]: 83%

O=c1cc(-c2ccccc2)oc2cc(OCCOCCOCCn3cc(COCCOc4ccc5c(=O)cc(-c6ccccc6)oc5c4)nn3)ccc12
Survival [2]: 60%

Cc1ccc2oc(-c3ccc(OCCOCCOCCn4cc(CN(Cc5ccccc5)Cc5cn(CCOCCOCCOc6ccc(-c7cc(=O)c8cc(C)ccc8o7)cc6)nn5)nn4)cc3)cc(=O)c2c1
Survival [2]: 52%

O=c1cc(-c2ccccc2)oc2cc(OCCOCc3cn(CCOCCOc4ccc(-c5cc(=O)c6cc(F)ccc6o5)cc4)nn3)ccc12
Survival [2]: 54%

COc1cccc(COc2c(-c3ccc(OCCOCCn4cc(CN(C)CCN(C)Cc5cn(CCOCCOc6ccc(-c7oc8ccccc8c(=O)c7OCc7cccc(OC)c7)cc6)nn5)nn4)cc3)oc3ccccc3c2=O)c1
Survival [2]: 64%

O=C(/C=C/c1ccc(OCCCCc2cn(CCOCCOc3cccc(-c4oc5ccccc5c(=O)c4OCc4ccccc4)c3)nn2)cc1)c1ccccc1O
Survival [2]: 83%

C#CCCCCOc1ccc(/C=C/C(=O)c2ccc(F)cc2O)cc1
Survival [2]: 99%

COc1cccc(COc2c(-c3ccc(OCCOCCn4cc(CCCOc5ccc6c(=O)cc(-c7ccccc7)oc6c5)nn4)cc3)oc3ccccc3c2=O)c1
Survival [2]: 78%

COCOc1cc(OCc2ccccc2)c2c(=O)cc(-c3ccc(OCCCc4cn(CCOCCOCCOc5ccc(-c6cc(=O)c7cc(C)ccc7o6)cc5)nn4)cc3)oc2c1
Survival [2]: 53%

O=c1cc(-c2ccccc2)oc2cc(OCCn3cc(-c4cccc(-c5cn(CCOc6ccc7occ(-c8ccccc8)c(=O)c7c6)nn5)c4)nn3)ccc12
Survival [2]: 90%

COc1cccc(COc2c(-c3ccc(OCCCCc4cn(CCOCCOCCOc5ccc(-c6oc7ccccc7c(=O)c6OCc6ccccc6)cc5)nn4)cc3)oc3ccccc3c2=O)c1
viability at 120 h, 2 µM [1]: 53% | Survival [2]: 33%

C#CCCCCOc1ccc(/C=C/C(=O)c2cc(CC)ccc2O)cc1
Survival [2]: 103%

O=c1cc(-c2ccccc2)oc2cc(OCCOCCn3cc(-c4cccc(-c5cn(CCOCCOc6ccc7oc(-c8ccccc8)cc(=O)c7c6)nn5)c4)nn3)ccc12
Survival [2]: 76%

C#CCCCCOc1ccc(-c2cc(=O)c3cc(C)ccc3o2)cc1
Survival [2]: 88%

O=c1cc(-c2ccc(OCCCc3cn(CCOc4cccc5c(=O)cc(-c6ccccc6)oc45)nn3)cc2)oc2ccccc12
Survival [2]: 69%

O=Cc1ccc(OCCCCc2cn(CCOCCOCCOc3ccc(-c4oc5ccccc5c(=O)c4OCc4ccccc4)cc3)nn2)cc1
Survival [2]: 75%

O=Cc1ccc(OCCCCc2cn(CCOCCOCCOc3ccc4c(=O)cc(-c5ccccc5)oc4c3)nn2)cc1
Survival [2]: 81%

C#CCN(C)CCN(C)CC#C
Survival [2]: 87%

O=c1cc(-c2ccc(OCCOCCn3cc(-c4cccc(-c5cn(CCOCCOc6ccc(-c7cc(=O)c8ccccc8o7)cc6)nn5)c4)nn3)cc2)oc2ccccc12
Survival [2]: 79%

Cc1ccc(O)c(C(=O)/C=C/c2ccc(OCCCCc3cn(CCOCCOc4ccc5c(=O)cc(-c6ccccc6)oc5c4)nn3)cc2)c1
Survival [2]: 73%

Cc1ccc(C(=O)/C=C/c2ccc(OCCCCc3cn(CCOCCOc4ccc(-c5cc(=O)c6ccccc6o5)cc4)nn3)cc2)c(O)c1
Survival [2]: 57%

C#CCN(CCOc1ccc2c(=O)cc(-c3ccccc3)oc2c1)Cc1ccccc1
Survival [2]: 86%
